Compound activity: PubChem, The Scripps Research Institute Molecular Screening Center
Most compounds without a hit are left out; they make up all but 1.8% or so of the library.
M5 antag: CHRM5 antagonism in calcium assay; AID 624040; P08912; CHO-hM5 cells, Fluo-8 calcium fluorescence, ACh EC80; inhibition, % at 3 µM; 360,000 compounds, 0.59% hits;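 active = inhibition above a per-plate cutoff, the mean of that plate's test compounds plus 3 SD, cut at about 27% in these data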
CHRM4 agonist: agonists of human muscarinic M4 receptor (CHRM4); CHO-K1 hM4/Gqi5, Fluo-8 calcium fluorescence; vehicle 0%, full acetylcholine response 100%; 360,000 compounds, 0.14% hits; P08173; activation, % at 3 µM; AID 624127;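 active = activation above the run mean over all test wells plus 3 SD, cut at about 32% in these data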;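 note: peak over basal fluorescence ratio per well then scaled between controls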
Target sequence (P08173 whole entry, looked up): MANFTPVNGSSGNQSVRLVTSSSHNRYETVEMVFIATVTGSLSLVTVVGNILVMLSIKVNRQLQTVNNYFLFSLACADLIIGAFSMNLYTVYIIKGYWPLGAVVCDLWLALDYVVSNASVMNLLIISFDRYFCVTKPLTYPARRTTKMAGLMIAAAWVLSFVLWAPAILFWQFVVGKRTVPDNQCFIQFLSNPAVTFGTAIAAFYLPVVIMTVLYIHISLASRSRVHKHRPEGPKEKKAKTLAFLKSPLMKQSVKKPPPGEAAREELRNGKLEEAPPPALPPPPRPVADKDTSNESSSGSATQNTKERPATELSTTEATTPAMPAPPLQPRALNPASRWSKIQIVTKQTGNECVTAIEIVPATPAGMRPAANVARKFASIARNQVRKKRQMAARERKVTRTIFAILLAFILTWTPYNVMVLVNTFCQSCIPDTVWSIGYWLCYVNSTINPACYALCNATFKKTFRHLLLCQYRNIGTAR
CHRM5 PAM: CHRM5 positive allosteric modulation; P08912; CHO-K1 hM5, Fluo-8 calcium, ACh EC20 PAM; 0% = ACh EC20, 100% = ACh EC100; activation, % at 3 µM; 360,000 compounds, 0.3% hits;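 active = activation above the run cutoff, the mean activation of all test compounds plus 3 SD, cut at about 18% in these data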
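Test system: CHO-K1 hM5 cells / Doses: single-point, 3 µM nominal / Times: Post-acetylcholine fluorescence recording 140 s / Technique: Fluo-8 calcium fluorescence / Measure: Max/basal fluorescence ratio as % of EC20–EC100 ACh window / Benchmarks: low control EC20 acetylcholine (0%), high control EC100 acetylcholine (100%) / Replicates: one well per compound, no replicates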
CHRM5 agonist: agonists of human muscarinic M5 receptor (CHRM5). P08912. CHO-K1 hM5 cells, Fluo-8 calcium fluorescence; 0% DMSO wells, 100% maximal acetylcholine response. activation, % at 3 µM. 360,000 compounds, 0.19% hits. AID 624037;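 active = activation above the run's mean over test compounds plus 3 SD, cut at about 23% in these data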;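 note: signal is peak over basal fluorescence ratio across the kinetic read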
M4 antag: blocks acetylcholine activation of human M4 receptor; P08173; CHO-hM4 cells, ACh EC80, Fluo-8 calcium fluorescence; inhibition, % at 3 µM; 360,000 compounds, 0.73% hits; AID 624125;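 active = inhibition above its plate's cutoff, the mean inhibition of sample wells plus 3 SD, cut at about 27% in these data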
CHRM4 PAM: CHRM4 positive allosteric modulation | CHO-K1 hM4/Gqi5, Fluo-8 calcium fluorescence, ACh EC20; 0% = ACh EC20, 100% = maximal ACh | 360,000 compounds, 0.4% hits | P08173 | AID 624126 | activation, % at 3 µM;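 active = activation above its plate's cutoff, the mean activation of sample wells plus 3 SD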
Large screens that a line does not name were inactive; ! = not confirmed by another sample.

CCOC(=O)CC(=O)Nc1ccccc1C(=O)O	CHRM4 PAM 25
Cn1c(SCc2ccccc2)nc2ccsc2c1=O	M5 antag 30.1
O=C(CN1C(=O)C(=O)N(C2CCCC2)C1=O)Nc1ccc(Cl)cc1C(F)(F)F	none
O=C(C[n+]1cc(-c2ccccc2)n2c1CCCCC2)c1ccc(Cl)cc1	none
CC1CNCCN1S(=O)(=O)c1cccc2cnccc12 (stereo not drawn)	CHRM5 agonist 51.6!
CSCCC(C(=O)NC1CCCC1)n1c(-c2ccccn2)nc2ccccc21 (stereo not drawn)	none
CCOC(=O)C1CCCN(CCc2ccccc2)C1 (stereo not drawn)	M4 antag 37
Cc1ccc2c(c1)N(S(=O)(=O)c1ccc(F)cc1)C(C(C)(C)C)CO2 (stereo not drawn)	none
CNCCCC1c2ccccc2C=Cc2ccccc21	M5 antag 99, M4 antag 91
CCCCNC(=O)CN(C1CCCCC1)S(C)(=O)=O	none
Cc1ccc(C)c(-n2c(=O)c(C#N)cc3c(=O)n4ccccc4nc32)c1	CHRM5 PAM 28
O=C(Nc1ccccc1N1CCN(c2ccc(F)cc2)CC1)C12CC3CC(CC(C3)C1)C2	CHRM5 PAM 20
COc1cc(C=C2C(=O)OC(C)(C)OC2=O)cc(Cl)c1OCC(=O)Nc1ccccc1	none
COc1ccc2nc(-c3ccccc3)[nH]c(=O)c2c1	none
O=C(NCCCN1CCCC1)c1ccc2c(c1)N(Cc1ccc(F)cc1)C(=O)c1ccccc1S2=O (stereo not drawn)	none
C[C@H]1CN([C@@H](C)CO)C(=O)Cc2cc(NS(=O)(=O)c3cccs3)ccc2O[C@H]1CN(C)S(=O)(=O)c1cn(C)cn1	M4 antag 32
O=C(O)CCC(=O)NNc1ncnc2ccccc12	none
CCC(c1nnnn1-c1ccc2c(c1)OCCO2)N1CCN(CC)CC1 (stereo not drawn)	none
O=C(C(=O)N1CCN(c2cccc(Cl)c2)CC1)c1c[nH]c2ccccc12	none
O=C(O)/C=C/c1cnc2ccccc2c1	none
CC1(OC(=O)C2CCCC2)C(=O)C=C2C=C(c3ccsc3)N(CCCCO)C=C2C1=O (stereo not drawn)	none
COc1ccccc1N1CCN(C(=O)c2cccc3c(=O)c(C)c(-c4ccccc4)oc23)CC1	CHRM5 agonist 26
CC[C@H]1O[C@H](C)CC2=C1C(=O)OC(C)(C)O2	CHRM4 PAM 23
COc1ccccc1N1CCN(C(=O)c2ccc3noc(-c4ccccc4)c3c2)CC1	CHRM5 agonist 25
CCC(C)N(CCNC(=O)CC1Oc2ccccc2NC1=O)C1CCCCC1 (stereo not drawn)	M4 antag 44.8
Cc1ccc(S(=O)(=O)N(C)c2ccc(OCC(=O)Nc3cccc(-n4cnnn4)c3C)cc2)cc1	none
O=C(CCS(=O)(=O)Cc1ccccc1F)NCc1ccccc1Cl	none
CC(CCc1ccc(O)cc1)NCCC(c1ccccc1)c1ccccc1 (stereo not drawn)	CHRM4 agonist 33.0, M4 antag 31.5
COc1ccc2c(c1C)CCC(C)(C#N)C2=O (stereo not drawn)	none
CCOC(=O)CCc1c(C)c2ccc(OCC(=O)N(CC)CC)c(C)c2oc1=O	M4 antag 35.7
CCNC(=O)NC(=O)C(C)N1C(=O)NC(c2ccccc2)(c2ccccc2)C1=O (stereo not drawn)	none
CCOC(=O)c1ccccc1NC(=O)CSc1nnnn1C	CHRM4 PAM 19
CC1CCN(CCCOc2ccc(OCc3ccccc3)cc2)CC1	none
CCN1CCN(CNC(=O)c2cnccn2)CC1	CHRM5 PAM 20.7
N#Cc1ccccc1OCC(=O)N1CCN(C(=O)c2ccco2)CC1	none
CC(C)Cc1ccc(CN2C(C)C(=O)N(Cc3cn(Cc4ccco4)nn3)CCS2(=O)=O)cc1 (stereo not drawn)	none
Clc1ccc(CSc2nnc(-c3ccncc3)o2)c(Cl)c1	CHRM4 PAM 32
O=C(c1ccc(OC2CCN(Cc3ccccc3C(F)(F)F)CC2)cc1)N1CCCCC1	M5 antag 29.2
O=C1C=C(c2cccc(CO)c2)C[C@@H](c2ccc(F)cc2)C1	none
